According to ChEMBL document CHEMBL1177709, “Molecular switch controlling the binding of anionic bile acid conjugates to human apical sodium-dependent bile acid transporter” (J Med Chem, 2010):

target: T1, Ileal sodium/bile acid cotransporter (Homo sapiens, UniProt Q12908); assay: Inhibition of human ASBT expressed in MDCK cells assessed as inhibition of [3H]taurocholic acid uptake after 10 mins by liquid scintillation counting; type: cell-based
T1 sequence (Q12908 whole entry): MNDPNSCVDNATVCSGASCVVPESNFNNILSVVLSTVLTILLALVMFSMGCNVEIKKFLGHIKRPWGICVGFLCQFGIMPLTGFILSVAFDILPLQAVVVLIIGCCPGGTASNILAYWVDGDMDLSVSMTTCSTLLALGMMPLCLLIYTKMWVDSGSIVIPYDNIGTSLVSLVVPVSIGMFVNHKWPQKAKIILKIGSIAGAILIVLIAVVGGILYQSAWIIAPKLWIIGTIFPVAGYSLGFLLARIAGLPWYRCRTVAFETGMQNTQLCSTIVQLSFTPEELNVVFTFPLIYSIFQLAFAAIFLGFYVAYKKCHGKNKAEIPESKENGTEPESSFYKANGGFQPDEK
Method in brief: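 Stably transfected hASBT-MDCK cells grown in DMEM with 10% FBS, penicillin/streptomycin and 1 mg/mL geneticin, seeded at 1.5 million/well, induced with 10mM sodium butyrate for 12-17 h before study on day 4. Cells washed with chilled sodium-free buffer, lysed in NaOH, neutralized, counted.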

Row | Compound | Ki [µM]
1 | CCOC(=O)c1ccc(NC(=O)CCC(NC(=O)CCC(C)C2CCC3C4C(O)CC5CC(O)CCC5(C)C4CCC23C)C(=O)O)cc1 (centres undefined) | 5.16
2 | Cc1cccc(NC(=O)CC[C@H](NC(=O)CC[C@@H](C)[C@H]2CC[C@H]3[C@@H]4[C@H](O)C[C@H]5C[C@H](O)CC[C@]5(C)[C@H]4CC[C@]23C)C(=O)O)c1C | 4.3
3 | C[C@H](CCC(=O)N[C@@H](CCC(=O)Nc1ccc(C(F)(F)F)cc1)C(=O)O)[C@H]1CC[C@H]2[C@@H]3[C@H](O)C[C@H]4C[C@H](O)CC[C@]4(C)[C@H]3CC[C@]12C | 2.02
4 | COC(=O)c1ccc(NC(=O)CC[C@H](NC(=O)CC[C@@H](C)[C@H]2CC[C@H]3[C@@H]4[C@H](O)C[C@H]5C[C@H](O)CC[C@]5(C)[C@H]4CC[C@]23C)C(=O)O)cc1 | 4.03
5 | C[C@H](CCC(=O)N[C@@H](CCC(=O)Nc1cccc(N)c1)C(=O)O)[C@H]1CC[C@H]2[C@@H]3[C@H](O)C[C@H]4C[C@H](O)CC[C@]4(C)[C@H]3CC[C@]12C | 16.3
6 | COc1cc(NC(=O)CC[C@H](NC(=O)CC[C@@H](C)[C@H]2CC[C@H]3[C@@H]4[C@H](O)C[C@H]5C[C@H](O)CC[C@]5(C)[C@H]4CC[C@]23C)C(=O)O)cc(OC)c1 | 5.19
7 | C[C@H](CCC(=O)N[C@@H](CCC(=O)Nc1ccccc1C(=O)O)C(=O)O)[C@H]1CC[C@H]2[C@@H]3[C@H](O)C[C@H]4C[C@H](O)CC[C@]4(C)[C@H]3CC[C@]12C | 40.4
8 | Cc1ccccc1NC(=O)CC[C@H](NC(=O)CC[C@@H](C)[C@H]1CC[C@H]2[C@@H]3[C@H](O)C[C@H]4C[C@H](O)CC[C@]4(C)[C@H]3CC[C@]12C)C(=O)O | 2.63
9 | C[C@H](CCC(=O)N[C@@H](CCC(=O)Nc1cccc(C(=O)O)c1)C(=O)O)[C@H]1CC[C@H]2[C@@H]3[C@H](O)C[C@H]4C[C@H](O)CC[C@]4(C)[C@H]3CC[C@]12C | 35.9
10 | CCOC(=O)c1ccccc1NC(=O)CCC(NC(=O)CCC(C)C1CCC2C3C(O)CC4CC(O)CCC4(C)C3CCC12C)C(=O)O (centres undefined) | 1.15
11 | C[C@H](CCC(=O)N[C@@H](CCC(=O)Nc1ccc(F)cc1)C(=O)O)[C@H]1CC[C@H]2[C@@H]3[C@H](O)C[C@H]4C[C@H](O)CC[C@]4(C)[C@H]3CC[C@]12C | 3.02
12 | C[C@H](CCC(=O)N[C@@H](CCC(=O)NCc1cccc(C(=O)O)c1)C(=O)O)[C@H]1CC[C@H]2[C@@H]3[C@H](O)C[C@H]4C[C@H](O)CC[C@]4(C)[C@H]3CC[C@]12C | 126
13 | COc1cccc(NC(=O)CC[C@H](NC(=O)CC[C@@H](C)[C@H]2CC[C@H]3[C@@H]4[C@H](O)C[C@H]5C[C@H](O)CC[C@]5(C)[C@H]4CC[C@]23C)C(=O)O)c1 | 4.22
14 | C[C@H](CCC(=O)N[C@@H](CCC(=O)Nc1ccc(C(=O)O)cc1)C(=O)O)[C@H]1CC[C@H]2[C@@H]3[C@H](O)C[C@H]4C[C@H](O)CC[C@]4(C)[C@H]3CC[C@]12C | 108
15 | C[C@H](CCC(=O)N[C@@H](CCC(=O)Nc1ccc(N)cc1)C(=O)O)[C@H]1CC[C@H]2[C@@H]3[C@H](O)C[C@H]4C[C@H](O)CC[C@]4(C)[C@H]3CC[C@]12C | 15.9
16 | Cc1cccc(NC(=O)CC[C@H](NC(=O)CC[C@@H](C)[C@H]2CC[C@H]3[C@@H]4[C@H](O)C[C@H]5C[C@H](O)CC[C@]5(C)[C@H]4CC[C@]23C)C(=O)O)c1 | 0.889
17 | Cc1ccc(NC(=O)CC[C@H](NC(=O)CC[C@@H](C)[C@H]2CC[C@H]3[C@@H]4[C@H](O)C[C@H]5C[C@H](O)CC[C@]5(C)[C@H]4CC[C@]23C)C(=O)O)cc1 | 3.2

Row | Compound | Ki [µM]
18 | C[C@H](CCC(=O)N[C@@H](CCC(=O)Nc1ccccc1C(C)(C)C)C(=O)O)[C@H]1CC[C@H]2[C@@H]3[C@H](O)C[C@H]4C[C@H](O)CC[C@]4(C)[C@H]3CC[C@]12C | 3.93
19 | C[C@H](CCC(=O)N[C@@H](CCC(=O)Nc1ccc(C(C)(C)C)cc1)C(=O)O)[C@H]1CC[C@H]2[C@@H]3[C@H](O)C[C@H]4C[C@H](O)CC[C@]4(C)[C@H]3CC[C@]12C | 0.275
20 | COC(=O)c1ccccc1NC(=O)CC[C@H](NC(=O)CC[C@@H](C)[C@H]1CC[C@H]2[C@@H]3[C@H](O)C[C@H]4C[C@H](O)CC[C@]4(C)[C@H]3CC[C@]12C)C(=O)O | 2.3
21 | C[C@H](CCC(=O)N[C@@H](CCC(=O)Nc1ccccc1F)C(=O)O)[C@H]1CC[C@H]2[C@@H]3[C@H](O)C[C@H]4C[C@H](O)CC[C@]4(C)[C@H]3CC[C@]12C | 2.31
22 | C[C@H](CCC(=O)N[C@@H](CCC(=O)Nc1cccc(F)c1)C(=O)O)[C@H]1CC[C@H]2[C@@H]3[C@H](O)C[C@H]4C[C@H](O)CC[C@]4(C)[C@H]3CC[C@]12C | 1.25
23 | C[C@H](CCC(=O)N[C@@H](CCC(=O)Nc1cccc(C(C)(C)C)c1)C(=O)O)[C@H]1CC[C@H]2[C@@H]3[C@H](O)C[C@H]4C[C@H](O)CC[C@]4(C)[C@H]3CC[C@]12C | 0.587
24 | COc1ccccc1NC(=O)CC[C@H](NC(=O)CC[C@@H](C)[C@H]1CC[C@H]2[C@@H]3[C@H](O)C[C@H]4C[C@H](O)CC[C@]4(C)[C@H]3CC[C@]12C)C(=O)O | 3.89
25 | Cc1cccc(C)c1NC(=O)CC[C@H](NC(=O)CC[C@@H](C)[C@H]1CC[C@H]2[C@@H]3[C@H](O)C[C@H]4C[C@H](O)CC[C@]4(C)[C@H]3CC[C@]12C)C(=O)O | 8.07
26 | C[C@H](CCC(=O)N[C@@H](CCC(=O)Nc1cccc(C(=O)O)c1)C(=O)OOCc1ccccc1)[C@H]1CC[C@H]2[C@@H]3[C@H](O)C[C@H]4C[C@H](O)CC[C@]4(C)[C@H]3CC[C@]12C | 2.24
27 | CC(CCC(=O)NC(CCC(=O)Nc1cccc(NC(=O)OC(C)(C)C)c1)C(=O)O)C1CCC2C3C(O)CC4CC(O)CCC4(C)C3CCC12C (centres undefined) | 6.53
28 | COC(=O)c1cccc(NC(=O)CC[C@H](NC(=O)CC[C@@H](C)[C@H]2CC[C@H]3[C@@H]4[C@H](O)C[C@H]5C[C@H](O)CC[C@]5(C)[C@H]4CC[C@]23C)C(=O)O)c1 | 7.65
29 | CC(CCC(=O)NC(CCC(=O)Nc1ccc(NC(=O)OC(C)(C)C)cc1)C(=O)O)C1CCC2C3C(O)CC4CC(O)CCC4(C)C3CCC12C (centres undefined) | 5.26
30 | COc1ccc(NC(=O)CC[C@H](NC(=O)CC[C@@H](C)[C@H]2CC[C@H]3[C@@H]4[C@H](O)C[C@H]5C[C@H](O)CC[C@]5(C)[C@H]4CC[C@]23C)C(=O)O)cc1 | 6.09
31 | C[C@H](CCC(=O)N[C@@H](CCC(=O)Nc1ccccc1N)C(=O)O)[C@H]1CC[C@H]2[C@@H]3[C@H](O)C[C@H]4C[C@H](O)CC[C@]4(C)[C@H]3CC[C@]12C | 2.64
32 | C[C@H](CCC(=O)N[C@@H](CCC(=O)NCc1ccc(C(=O)O)cc1)C(=O)O)[C@H]1CC[C@H]2[C@@H]3[C@H](O)C[C@H]4C[C@H](O)CC[C@]4(C)[C@H]3CC[C@]12C | 41
33 | C[C@H](CCC(=O)N[C@@H](CCC(=O)Nc1ccc(F)cc1F)C(=O)O)[C@H]1CC[C@H]2[C@@H]3[C@H](O)C[C@H]4C[C@H](O)CC[C@]4(C)[C@H]3CC[C@]12C | 3.16
34 | C[C@H](CCC(=O)N[C@@H](CCC(=O)Nc1ccc(Cl)cc1)C(=O)O)[C@H]1CC[C@H]2[C@@H]3[C@H](O)C[C@H]4C[C@H](O)CC[C@]4(C)[C@H]3CC[C@]12C | 1.91
